Measured values as given in ChEMBL document CHEMBL2321808, “Synthesis and preliminary evaluation in tumor bearing mice of new (18)F-labeled arylsulfone matrix metalloproteinase inhibitors as tracers for positron emission tomography” (J Med Chem, 2013).
The source made the active and inactive calls. No cut-off for these calls is given here.

Tests used:
[1] = Drug uptake in large tumor in CD1 nude mouse xenografted with human U87MG cells assessed as accumulation within the rim at 7.4 MBq after 45 mins by PET imaging analysis; assay type: ADME, Neoplasm, U-87MG ATCC; details: in vivo, 0.75 h
[2] = Drug uptake in small tumor in CD1 nude mouse xenografted with human U87MG cells assessed as uniform distribution at 7.4 MBq after 45 mins by PET imaging analysis; assay type: ADME, Neoplasm, U-87MG ATCC; details: in vivo, 0.75 h
[3] = Drug uptake in tumor in CD1 nude mouse xenografted with human U87MG cells at 7.4 MBq after 45 mins by PET imaging analysis; assay type: ADME, Neoplasm, U-87MG ATCC; details: in vivo, 0.75 h
Mus musculus [4] = assay: Biodistribution in CD1 nude mouse small intestine at 7.4 MBq, iv after 10 mins by PET imaging analysis; assay type: ADME, organism-based; details: in vivo
How it was run: (§1)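 Healthy CD1 nude mice, 6–8 weeks old (n = 2–3 per tracer), under isoflurane anesthesia. Tracer given by tail-vein catheter, ~7.4 MBq in 0.15–0.30 mL PBS. Dynamic PET from injection to 2.5 h. Organ ROIs drawn and counts calibrated against an [18F]fluoride phantom. Uptake decay-corrected and expressed as %ID/g.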

Liver [5] = assay: Biodistribution in CD1 nude mouse liver at 7.4 MBq, iv after 10 mins by PET imaging analysis; assay type: ADME, organism-based; details: in vivo; how it was run: as §1
Albumin = Albumin (Homo sapiens, UniProt P02768); assay: Binding affinity to human serum albumin by 19F NMR titration assay; assay type: ADME
How it was run: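 19F NMR at 310.0 K; ligand at 1.0 mM final (dissolved in DMSO, brought to volume with PBS pH 7.4 containing 10% D2O), TFA as chemical-shift reference. Fatty-acid-free human serum albumin added stepwise (0.36 mM aliquots in PBS or solid) up to protein:ligand 3:1; scans raised from 64 to 16 384 along the titration.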

Collagenase 3 = Collagenase 3 (Homo sapiens, UniProt P45452); assay: Inhibition of MMP-13 (unknown origin) using Mca-Lys-Pro-Leu-Gly-Leu-Dap(Dnp)-Ala-Arg-NH2 as substrate after 4 hrs by fluorometric assay
How it was run: (§2)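 Fluorogenic substrate added at 2 μM final. Fluorescence (ex 325/em 395 nm) read every 15 s for 20 min. Run in triplicate. IC50 from vi/v0 = 1/(1 + [I]/IC50); Ki also derived.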

[6] = biological target: Macrophage metalloelastase (Homo sapiens, UniProt P39900); assay: Inhibition of MMP-12 (unknown origin) using Mca-Lys-Pro-Leu-Gly-Leu-Dap(Dnp)-Ala-Arg-NH2 as substrate after 4 hrs by fluorometric assay; how it was run: as §2
Interstitial collagenase = biological target: T1, Interstitial collagenase (Homo sapiens, UniProt P03956); assay: Inhibition of MMP-1 (unknown origin) using Mca-Lys-Pro-Leu-Gly-Leu-Dap(Dnp)-Ala-Arg-NH2 as substrate after 4 hrs by fluorometric assay; how it was run: as §2
T1 sequence (P03956 whole entry): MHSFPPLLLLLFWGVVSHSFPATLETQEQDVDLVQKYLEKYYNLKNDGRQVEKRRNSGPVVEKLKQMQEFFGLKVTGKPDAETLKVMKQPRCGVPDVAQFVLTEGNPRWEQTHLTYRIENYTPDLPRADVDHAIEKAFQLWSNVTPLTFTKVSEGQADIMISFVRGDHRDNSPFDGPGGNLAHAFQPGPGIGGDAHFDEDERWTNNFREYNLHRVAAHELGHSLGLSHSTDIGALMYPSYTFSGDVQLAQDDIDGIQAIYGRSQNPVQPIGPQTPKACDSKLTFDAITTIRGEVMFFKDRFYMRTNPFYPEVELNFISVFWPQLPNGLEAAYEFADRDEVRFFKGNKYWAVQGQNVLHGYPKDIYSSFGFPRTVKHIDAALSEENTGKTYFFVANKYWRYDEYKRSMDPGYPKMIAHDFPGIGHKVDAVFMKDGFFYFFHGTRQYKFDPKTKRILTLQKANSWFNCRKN

Stromelysin-1 = Stromelysin-1 (Homo sapiens, UniProt P08254); assay: Inhibition of MMP-3 (unknown origin) using Mca-Arg-Pro-Lys-Pro-Val-Glu-Nva-Trp-Arg-Lys-(Dnp)-NH2 as substrate after 4 hrs by fluorometric assay; how it was run: as §2
[7] = biological target: Matrix metalloproteinase-9 (Homo sapiens, UniProt P14780); assay: Inhibition of MMP-9 (unknown origin) using Mca-Lys-Pro-Leu-Gly-Leu-Dap(Dnp)-Ala-Arg-NH2 as substrate after 4 hrs by fluorometric assay; how it was run: as §2
[8] = biological target: 72 kDa type IV collagenase (Homo sapiens, UniProt P08253); assay: Inhibition of MMP-2 (unknown origin) using Mca-Lys-Pro-Leu-Gly-Leu-Dap(Dnp)-Ala-Arg-NH2 as substrate after 4 hrs by fluorometric assay; how it was run: as §2
[9] = biological target: Matrix metalloproteinase-14 (Homo sapiens, UniProt P50281); assay: Inhibition of human recombinant MMP-14 catalytic domain using Mca-Lys-Pro-Leu-Gly-Leu-Dap(Dnp)-Ala-Arg-NH2 as substrate after 4 hrs by fluorometric assay; how it was run: as §2
Mus musculus [10] = assay: In vivo binding affinity to MMP-2 in human U87MG tumor xenografted in mouse assessed as MMP-2 level after 12 hrs by PET scanning followed by gelatin zymography; assay type: functional, organism-based; details: tested as the 18F-labelled form
How it was run: (§3)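 Xenograft tumors excised within 12 h after PET, frozen at −80 °C, ground, and lysed in 1% Triton X-100. Supernatant run on 10% SDS-PAGE containing 0.1% gelatin. Gel renatured in 2.5% Triton X-100, then developed 24 h at 37 °C in 50 mM Tris-HCl pH 7.4, 10 mM CaCl2, 0.5 μM ZnCl2, and stained with Coomassie. MMP-2 read at 72 kDa, MMP-9 at 92 kDa.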

Mus musculus [11] = assay: In vivo inhibition of MMP in CD1 nude mouse xenografted with human U87MG cells at 7.4 MBq after 100 mins by PET imaging analysis in presence of ilomastat; assay type: functional, organism-based; design: dose or concentration left out as unconfirmed; details: U-87MG ATCC, tested as the 18F-labelled form
How it was run: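 U-87 MG xenografted female CD1 nude mice received ilomastat i.p. at 40–160 mg/kg, 30 min before iv tracer (~7.4 MBq). Static 30-min PET acquired 100 min post-injection. %ID/g measured over whole tumor, rim and core.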

Mus musculus [12] = assay: In vivo binding affinity to MMP-9 in human U87MG tumor xenografted in mouse assessed as MMP-9 level after 12 hrs by PET scanning followed by gelatin zymography; assay type: functional, organism-based; details: tested as the 18F-labelled form; how it was run: as §3
Mus musculus [13] = assay: Biodistribution in CD1 nude mouse small intestine at 7.4 MBq, iv after 140 mins by PET imaging analysis; assay type: ADME, organism-based; details: in vivo
How it was run: (§4)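 Healthy CD1 nude mice, 6–8 weeks, 2–3 per tracer, anesthetized with isoflurane. Tail-vein injection via catheter in PBS, with residual syringe dose checked. Dynamic PET from injection to 2.5 h, 3D EM reconstruction, no attenuation or scatter correction, phantom-calibrated. Manual ROIs on organs; decay-corrected uptake expressed as % ID/g.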

Liver [14] = assay: Biodistribution in CD1 nude mouse liver at 7.4 MBq, iv after 45 mins by PET imaging analysis; assay type: ADME, organism-based; details: in vivo, 0.75 h; how it was run: as §4
[15] = Drug uptake in tumor in […] CD1 nude mouse xenografted with human U87MG cells after 100 mins by PET imaging analysis; assay type: ADME, organism-based, Neoplasm, U-87MG ATCC; details: in vivo
[16] = Drug uptake in tumor in […] CD1 nude mouse xenografted with human U87MG cells after 10 mins by PET imaging analysis; assay type: ADME, organism-based, Neoplasm, U-87MG ATCC; details: read-out: Drug uptake
[17] = Drug uptake in small tumor in CD1 nude mouse xenografted with human U87MG cells assessed as uniform distribution at 7.4 MBq after 100 mins by PET imaging analysis; assay type: ADME, Neoplasm, U-87MG ATCC; details: in vivo
[18] = Drug uptake in tumor in CD1 nude mouse xenografted with human U87MG cells at 7.4 MBq after 100 mins by PET imaging analysis; assay type: ADME, Neoplasm, U-87MG ATCC; details: in vivo
[19] = Drug uptake in large tumor in CD1 nude mouse xenografted with human U87MG cells assessed as accumulation within the rim at 7.4 MBq after 100 mins by PET imaging analysis; assay type: ADME, Neoplasm, U-87MG ATCC; details: in vivo

Chain of Matrix metalloproteinase-9 (P14780 whole entry): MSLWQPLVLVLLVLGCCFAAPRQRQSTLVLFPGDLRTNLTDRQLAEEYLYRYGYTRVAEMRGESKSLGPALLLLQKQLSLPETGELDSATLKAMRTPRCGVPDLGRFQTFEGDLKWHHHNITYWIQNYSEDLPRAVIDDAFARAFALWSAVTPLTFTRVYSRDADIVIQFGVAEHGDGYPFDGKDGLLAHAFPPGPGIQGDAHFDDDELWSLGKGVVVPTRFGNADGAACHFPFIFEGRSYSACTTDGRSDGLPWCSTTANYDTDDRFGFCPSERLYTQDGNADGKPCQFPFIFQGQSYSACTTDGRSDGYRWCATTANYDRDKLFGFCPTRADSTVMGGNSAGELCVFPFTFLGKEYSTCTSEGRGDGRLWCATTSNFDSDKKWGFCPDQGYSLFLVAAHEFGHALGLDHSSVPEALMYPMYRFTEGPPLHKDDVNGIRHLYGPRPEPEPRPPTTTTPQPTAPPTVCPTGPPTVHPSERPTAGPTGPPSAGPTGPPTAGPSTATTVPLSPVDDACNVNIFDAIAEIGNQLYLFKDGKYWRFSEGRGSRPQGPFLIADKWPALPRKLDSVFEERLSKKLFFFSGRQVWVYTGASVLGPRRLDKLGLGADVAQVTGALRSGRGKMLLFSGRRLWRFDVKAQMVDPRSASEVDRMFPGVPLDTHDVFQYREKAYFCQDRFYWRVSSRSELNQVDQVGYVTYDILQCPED
Chain of 72 kDa type IV collagenase (P08253 whole entry, the tested form may be a part): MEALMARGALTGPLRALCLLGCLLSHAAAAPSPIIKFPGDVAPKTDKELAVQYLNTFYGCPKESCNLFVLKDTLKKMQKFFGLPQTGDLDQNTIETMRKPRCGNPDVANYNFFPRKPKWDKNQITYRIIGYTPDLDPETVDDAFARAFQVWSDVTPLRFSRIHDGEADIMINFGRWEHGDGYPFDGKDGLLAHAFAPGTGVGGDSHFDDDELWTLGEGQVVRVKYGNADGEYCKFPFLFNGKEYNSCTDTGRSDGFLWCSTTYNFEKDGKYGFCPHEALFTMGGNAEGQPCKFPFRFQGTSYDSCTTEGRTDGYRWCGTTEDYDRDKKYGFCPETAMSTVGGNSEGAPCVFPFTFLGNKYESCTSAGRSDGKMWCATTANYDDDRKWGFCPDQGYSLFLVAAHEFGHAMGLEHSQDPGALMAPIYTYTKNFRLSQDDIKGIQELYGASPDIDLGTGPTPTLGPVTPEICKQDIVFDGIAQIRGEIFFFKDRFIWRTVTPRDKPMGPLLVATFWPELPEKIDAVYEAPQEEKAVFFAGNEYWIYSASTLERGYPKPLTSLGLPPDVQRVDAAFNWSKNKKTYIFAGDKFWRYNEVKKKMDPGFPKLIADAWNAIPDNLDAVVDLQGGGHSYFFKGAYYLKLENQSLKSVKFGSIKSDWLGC
Chain of Stromelysin-1 (P08254 whole entry): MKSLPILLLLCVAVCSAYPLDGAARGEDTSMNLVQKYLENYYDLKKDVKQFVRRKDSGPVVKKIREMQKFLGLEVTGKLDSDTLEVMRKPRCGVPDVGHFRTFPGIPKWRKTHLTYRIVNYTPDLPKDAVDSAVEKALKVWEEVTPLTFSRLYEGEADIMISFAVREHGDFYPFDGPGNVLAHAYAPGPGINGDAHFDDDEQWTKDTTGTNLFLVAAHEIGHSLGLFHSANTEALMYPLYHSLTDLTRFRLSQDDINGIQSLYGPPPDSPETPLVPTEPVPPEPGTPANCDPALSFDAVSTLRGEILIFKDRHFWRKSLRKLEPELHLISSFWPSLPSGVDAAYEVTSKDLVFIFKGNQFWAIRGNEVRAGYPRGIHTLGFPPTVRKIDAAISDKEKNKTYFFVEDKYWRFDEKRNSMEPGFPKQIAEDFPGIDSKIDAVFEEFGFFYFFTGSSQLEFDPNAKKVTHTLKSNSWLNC
Chain of Macrophage metalloelastase (P39900 whole entry): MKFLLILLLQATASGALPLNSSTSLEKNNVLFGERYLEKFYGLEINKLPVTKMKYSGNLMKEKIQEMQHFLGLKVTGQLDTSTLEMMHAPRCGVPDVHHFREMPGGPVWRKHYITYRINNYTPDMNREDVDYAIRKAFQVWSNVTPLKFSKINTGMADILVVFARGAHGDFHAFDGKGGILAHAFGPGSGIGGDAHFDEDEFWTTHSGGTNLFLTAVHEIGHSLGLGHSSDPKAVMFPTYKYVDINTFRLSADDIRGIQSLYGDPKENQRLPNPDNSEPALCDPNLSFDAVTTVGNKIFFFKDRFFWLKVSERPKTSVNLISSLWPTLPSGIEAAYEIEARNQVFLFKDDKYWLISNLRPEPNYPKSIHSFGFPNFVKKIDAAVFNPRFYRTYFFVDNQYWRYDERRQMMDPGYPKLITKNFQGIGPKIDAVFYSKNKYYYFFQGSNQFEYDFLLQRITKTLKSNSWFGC
Chain of Albumin (P02768 whole entry): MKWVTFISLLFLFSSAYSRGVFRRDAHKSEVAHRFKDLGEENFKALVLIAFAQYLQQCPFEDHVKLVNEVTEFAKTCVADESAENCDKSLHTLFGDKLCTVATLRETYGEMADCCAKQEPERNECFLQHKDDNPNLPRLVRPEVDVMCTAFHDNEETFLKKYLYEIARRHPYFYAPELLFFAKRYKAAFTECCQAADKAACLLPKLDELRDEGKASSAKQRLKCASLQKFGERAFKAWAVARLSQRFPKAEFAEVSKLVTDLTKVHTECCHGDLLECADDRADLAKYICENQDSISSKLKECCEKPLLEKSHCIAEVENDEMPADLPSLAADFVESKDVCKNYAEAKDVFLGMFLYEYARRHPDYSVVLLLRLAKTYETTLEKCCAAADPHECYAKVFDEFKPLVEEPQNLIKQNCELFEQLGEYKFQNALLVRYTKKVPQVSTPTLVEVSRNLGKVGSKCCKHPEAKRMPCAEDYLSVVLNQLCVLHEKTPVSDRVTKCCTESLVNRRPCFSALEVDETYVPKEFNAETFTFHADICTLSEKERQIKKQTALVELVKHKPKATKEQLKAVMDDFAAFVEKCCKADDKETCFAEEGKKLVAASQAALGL

Row | Structure (SMILES) | Drug uptake (Mus musculus [4]) | Drug uptake (Liver [5]) | IC50 (Collagenase 3) | IC50 [6] | IC50 (Interstitial collagenase) | IC50 (Stromelysin-1) | IC50 [7] | IC50 [8] | IC50 [9] | other results
1 | OC[C@H]1OC(O)[C@H]([18F])[C@@H](O)[C@@H]1O (some centres undefined) [FLUDEOXYGLUCOSE F 18] | – | – | – | – | – | – | – | – | – | Drug uptake [1]: Active; Drug uptake [2]: Active; Drug uptake [3]: 4.39 % ID/g
2 | O=C(O)Cc1ccccc1S(=O)(=O)c1ccc(-c2ccc(NC(=O)CF)cc2)cc1 | – | – | 220 nM | 500 nM | 6100 nM | 6800 nM | 1500 nM | 61 nM | 4600 nM | Kd (Albumin): 10000 nM
3 | O=C(O)Cc1ccccc1S(=O)(=O)c1ccc(-c2ccc(NC(=O)C[18F])cc2)cc1 | 2.4 % ID/g | 11% | – | – | – | – | – | – | – | Drug uptake (Mus musculus [13]): 12.4 % ID/g; Drug uptake (Liver [14]): 6.1 % ID/g
4 | O=C(O)Cc1ccccc1S(=O)(=O)c1ccc(-c2ccc(F)cc2)cc1 | – | – | 386 nM | 400 nM | 11500 nM | 67000 nM | 3600 nM | 230 nM | 4800 nM | –

Continued, in another order:

Row | Drug uptake (Mus musculus [4]) | Drug uptake (Liver [5]) | IC50 (Collagenase 3) | IC50 [6] | IC50 (Interstitial collagenase) | IC50 (Stromelysin-1) | IC50 [7] | IC50 [8] | IC50 [9] | Structure (SMILES) | other results
5 | 4.1 % ID/g | 21.6 % ID/g | – | – | – | – | – | – | – | CC(C)(C)OC(=O)Cc1ccccc1S(=O)(=O)c1ccc(-c2ccc(OCC[18F])cc2)cc1 | –
6 | – | – | 22 nM | 44 nM | 18500 nM | 7100 nM | 107 nM | 16 nM | 1600 nM | O=C(O)Cc1ccccc1S(=O)(=O)c1ccc(-c2ccc(OCCF)cc2)cc1 | Kd (Albumin): 140000 nM; Activity (Mus musculus [10]): Active; inhibition (Mus musculus [11]): Active; Activity (Mus musculus [12]): Active
7 | 2.5 % ID/g | 11.2 % ID/g | – | – | – | – | – | – | – | O=C(O)Cc1ccccc1S(=O)(=O)c1ccc(-c2ccc(OCC[18F])cc2)cc1 | Drug uptake [15]: 1.7 % ID/g; tissue uptake at 10 min [16]: 1.1 %ID/g; Drug uptake (Mus musculus [13]): 13.1 % ID/g; Drug uptake [17]: Active; Drug uptake (Liver [14]): 8.5 % ID/g; Drug uptake [18]: 1.4 % ID/g; Drug uptake [19]: Active
